Here are results for one molecule from ChEMBL document CHEMBL4613263, “Optimization of Tetrahydroindazoles as Inhibitors of Human Dihydroorotate Dehydrogenase and Evaluation of Their Activity and In Vitro Metabolic Stability” (J Med Chem, 2020).

pIC50: −log10 of the molar value. Converted amounts (≈) assume the structure as drawn. The source made the active and inactive calls. The calls are words filed in the database; no cut-off is given here.

Usually half-life stands for the time in which the quantity being followed falls by half. In general, pIC50 refers to −log10 of the IC50, conventionally taken in molar units.

Data set [1] is described as follows: Kinetic aqueous solubility of compound in Prima HT solution at pH 7.4 incubated for 4 hrs by UV-spectrophotometry. Type of data set: physicochemical. The settings on record: read-out: Kinetic_solubility. An outline of the steps:
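20 mM DMSO stocks diluted 100× into Prima HT buffer at pH 7.4 and shaken 4 h at rt. Samples filtered through 0.22 µm, mixed 1:1 with isopropanol and scanned by UV from 190–400 nm against stock reference standards.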

Data set [2] is described as follows: Metabolic stability in CD-1 mouse liver microsomes assessed as half life at 1 uM incubated for 60 mins by LC-MS/MS analysis. Type of data set: ADME, Microsome. Conditions: CD-1, mouse, liver microsomes. An outline of the steps: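 Compound at 1 µM with 1.0 mg/mL human or mouse liver microsomes in 50 mM potassium phosphate pH 7.4, preincubated 5 min at 37 °C. Started with 1 mM NADPH (or blank buffer). Quenched with cold acetonitrile containing glipizide at 0, 5, 15, 30, 60 min. Parent loss tracked by LC-MS/MS in MRM mode; t½ = 0.693/k from slope of peak-area ratio versus time.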

The target of data set [3] is T1, Dihydroorotate dehydrogenase (quinone), mitochondrial (Homo sapiens, UniProt Q02127). The data set can be described thus: Inhibition of DHODH in human ARN8 cells assessed as activation of p53-dependent transcription at 0.05 to 10 uM incubated for 16 hrs by CPRG assay. Type of data set: cell-based. An outline of the steps:
(§1)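 ARN8 cells carrying the RGCΔFos-LacZ p53 reporter seeded at 2×10^4 per well and left 24 h, then treated 16 h (0.1% DMSO final, ±100 µM uridine). Cells washed, lysed and frozen at −20 °C for at least 2 h. β-galactosidase measured with CPRG substrate at pH 7.5, read at 590 nm after 24 h. Result is fold change vs DMSO; mean ± SD of three technical replicates.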

Data set [4] has as its target T1, Dihydroorotate dehydrogenase (quinone), mitochondrial. The data set is described as follows: Inhibition of DHODH in human ARN8 cells assessed as activation of p53-dependent transcription at 0.05 to 10 uM incubated for 16 hrs in presence of 100 uM […], uridine by CPRG assay. Type of data set: cell-based. A digest of the protocol:
as §1

Data set [5] can be described thus: Antiproliferative activity against human ARN8 cells assessed as reduction in cell viability incubated for 72 hrs by SRB assay. Type of data set: functional, cell-based. The settings on record: Homo sapiens, ARN8, 72 h; read-out: IC50.
For the next data set, the species on record is Homo sapiens. The data set can be described thus: Antiproliferative activity against human ARN8 cells assessed as reduction in cell viability at 0.005 to 10 uM incubated for 72 hrs in presence of 100 uM […], uridine by SRB assay. Type of data set: functional, cell-based. In general terms: The SRB assay estimates cell density from bound dye.

The target of data set [6] is T1, Dihydroorotate dehydrogenase (quinone), mitochondrial. The data set is described as follows: Inhibition of DHODH in human ARN8 cells assessed as increase in p53 level at 20 nM incubated for 24 hrs by Western blot analysis. Type of data set: cell-based. A digest of the protocol:
(§2)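 ARN8 cells seeded at 15×10^4 per well and left 24 h. Treated 24 h at 20 nM, or with etoposide at 20 µM for 1 h, with 100 µM uridine where indicated. Lysates made in LDS buffer and protein-normalized, then run on 4–15% gels and transferred to PVDF. Phospho-proteins blocked in BSA, others in milk; primary antibodies overnight at 4 °C, ECL detection. Loading judged by stain-free total protein.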
Background: Immunoblotting shows a protein as a band on a membrane.

Data set [7] has the same target. The data set can be described thus: Inhibition of DHODH in human ARN8 cells assessed as induction of DNA damage by measuring increase in p53 phosphorylation at Ser15 at 20 nM incubated for 24 hrs in presence of 100 uM […], uridine by Western blot analysis. Type of data set: cell-based. An outline of the steps: as §2

Data set [8] has the same target. The data set is described as follows: Inhibition of DHODH in human ARN8 cells assessed as induction of DNA damage by measuring increase in gammaH2AX level at 20 nM incubated for 24 hrs by Western blot analysis. Type of data set: cell-based. A digest of the protocol: as §2
Data set [9] shares this target. The data set is described as follows: Inhibition of DHODH in human ARN8 cells assessed as induction of DNA damage by measuring increase in gammaH2AX level at 20 nM incubated for 24 hrs in presence of 100 uM […], uridine by Western blot analysis. Type of data set: cell-based. A digest of the protocol: as §2

Data set [10] shares this target. The data set is described as follows: Inhibition of DHODH in human ARN8 cells assessed as DNA damage by measuring Chk1 phosphorylation at Ser345 at 20 nM incubated for 24 hrs by Western blot analysis. Type of data set: cell-based. A digest of the protocol:
(§3)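 ARN8 cells treated 24 h before lysis in LDS buffer and protein normalization. Western blot blocked in 5% BSA/TBS-T, primary antibody overnight at 4 °C, HRP secondary and ECL detection. Loading taken from stain-free total protein.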

The target is the same in data set [11]. The data set can be described thus: Inhibition of DHODH in human ARN8 cells assessed as DNA damage by measuring Chk2 phosphorylation at Thr68 at 20 nM incubated for 24 hrs by Western blot analysis. Type of data set: cell-based. A digest of the protocol: as §3
The target is the same in data set [12]. The data set is described as follows: Inhibition of DHOH in human ARN8 cells assessed as gammaH2AX level at 20 nM incubated for 24 hrs treated with pan-capse inhibitor, Z-VAD-FMK for 4.5 hrs prior to harvesting by Western blot analysis. Type of data set: cell-based. A digest of the protocol: (§4)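 ARN8 cells treated 24 h at 20 nM, with 20 µM Z-VAD-FMK or vehicle added 4.5 h before harvest. Etoposide arm was 20 µM for 1 h alongside Z-VAD-FMK. Lysates normalized for protein and analysed by western blot for p53, p-Ser15 p53, γ-H2AX, H2AX and cleaved PARP (85 kDa) against stain-free total-protein loading.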

Data set [13] has the same target. The data set is described as follows: Inhibition of DHOH in human ARN8 cells assessed as increase in cleaved PARP level at 20 nM incubated for 24 hrs by Western blot analysis. Type of data set: cell-based. A digest of the protocol: as §4
Data set [14] shares this target. The data set is described as follows: Inhibition of DHOH in human ARN8 cells assessed as increase in YOYO3 positive cells at 20 nM incubated for 48 hrs in presence of pan-caspase inhibitor, Z-VAD-FMK measured every 2 hrs by YOYO-3 staining based live cell imaging analysis. A digest of the protocol: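 ARN8 cells seeded at 4×10^3 per well and left 24 h, then given 20 nM compound in medium containing 2 µM caspase-3/7 substrate and 0.3 µM YOYO-3 (0.2% DMSO). Where indicated, 100 µM uridine or 20 µM Z-VAD-FMK was added. Cells imaged every 2 h for 48.5 h in an IncuCyte. Positive-cell counts per mm² normalized to confluence %; mean ± SD of three technical replicates.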

Data set [15] shares this target. The data set can be described thus: Inhibition of DHODH in human ARN8 cells assessed as increase in p53 level at 20 nM incubated for 24 hrs in presence of pan-caspase inhibitor, Z-VAD-FMK by Western blot analysis. Type of data set: cell-based. An outline of the steps:
as §4

The target is the same in data set [16]. The data set is described as follows: Inhibition of […] in human ARN8 cells assessed as increase in Bax protein expression at 20 nM incubated for 24 hrs by Western blot analysis. Type of data set: cell-based.
The target is the same in data set [17]. The data set is described as follows: Inhibition of […] in human ARN8 cells assessed as increase in Bax protein expression at 20 nM incubated for 24 hrs in presence of pan-caspase inhibitor, Z-VAD-FMK by Western blot analysis. Type of data set: cell-based.
Data set [18] shares this target. The data set is described as follows: Inhibition of […] in human ARN8 cells assessed as decrease in Bcl2 protein expression at 20 nM incubated for 24 hrs in presence of pan-caspase inhibitor, Z-VAD-FMK by Western blot analysis. Type of data set: cell-based.
The target is the same in data set [19]. The data set can be described thus: Inhibition of recombinant human DHODH using dihydroorotic acid as substrate in presence of 2 nM of DHODH by DCIP assay.

T1 sequence (Q02127 whole entry): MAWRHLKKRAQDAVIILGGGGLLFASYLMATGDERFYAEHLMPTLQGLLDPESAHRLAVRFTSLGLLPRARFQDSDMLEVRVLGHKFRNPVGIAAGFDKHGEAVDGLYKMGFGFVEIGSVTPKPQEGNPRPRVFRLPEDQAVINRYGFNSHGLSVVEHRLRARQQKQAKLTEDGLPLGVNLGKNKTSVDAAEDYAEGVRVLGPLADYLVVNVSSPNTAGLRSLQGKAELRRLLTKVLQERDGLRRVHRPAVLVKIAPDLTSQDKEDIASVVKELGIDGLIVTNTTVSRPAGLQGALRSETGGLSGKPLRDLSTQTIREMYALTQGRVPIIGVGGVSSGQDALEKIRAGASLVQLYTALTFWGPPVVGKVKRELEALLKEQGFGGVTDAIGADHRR

Consider `O=C(N[C@@H]1CCCc2c1cnn2-c1ccccc1F)c1ncn2c1CCCC2`, for which the solubility kinetic at 4 h in [1] came out at 74 µM (≈ 28.1 µg/mL). For the same molecule, the half-life at 1 µM in data set [2] was found to be 36 min. Further, the inhibition entry in data set [3], in data set [6], in data set [8], in data set [13], in data set [15] and in data set [16] was “Active” each time. Also, the inhibition result in data set [17] and in data set [18] was “Active” in each case. Moreover, the inhibition result in data set [4], in data set [7], in [9], in [10], in data set [11] and in [12] was “inactive” each time. Further, the inhibition entry in data set [14] is “inactive”. In addition, the pIC50 is 7.66 in data set [5] and 8.64 in [19]. In addition, in the data set filed under Homo sapiens, the outcome was inactive.
